The structures appear in SMILES notation.

In test [1] the target is T1, Glutamine synthetase (Escherichia coli K-12, UniProt P0A9C5).
T1 sequence (P0A9C5 whole entry): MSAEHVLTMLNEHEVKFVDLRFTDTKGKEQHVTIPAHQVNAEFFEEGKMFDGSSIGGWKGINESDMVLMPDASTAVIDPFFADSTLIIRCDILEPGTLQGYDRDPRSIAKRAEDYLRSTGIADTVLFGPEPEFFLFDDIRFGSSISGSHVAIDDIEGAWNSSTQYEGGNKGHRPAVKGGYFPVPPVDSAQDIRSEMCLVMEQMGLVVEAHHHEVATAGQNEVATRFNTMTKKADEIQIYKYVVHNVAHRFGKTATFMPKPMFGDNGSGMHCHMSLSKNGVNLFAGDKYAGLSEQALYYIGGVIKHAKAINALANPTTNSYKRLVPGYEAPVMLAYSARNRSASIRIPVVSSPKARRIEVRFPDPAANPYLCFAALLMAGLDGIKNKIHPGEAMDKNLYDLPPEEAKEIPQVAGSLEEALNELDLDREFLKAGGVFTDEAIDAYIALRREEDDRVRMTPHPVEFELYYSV
Put plainly: Inhibitory concentration against glutamine synthetase incubated at 37 degree C for 20 minutes in pH 7.4. The essentials: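 Fully activated E. coli strain W GS (30 pkat) in 50 mM Tris-HCl pH 7.4 with 100 mM glutamate, 5 mM ATP, 1 mM NH4Cl and 25 mM MgCl2, run at 37 °C for up to 20 min. Phosphate release was measured from the initial linear rate. IC50 came from linear regression of % control against log concentration.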

The target in test [2] is T1, Glutamine synthetase. The test can be described thus: (§1) Binding affinity towards glutamine synthetase. The essentials: (§2)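 E. coli strain W glutamine synthetase (fully activated), full forward reaction read by inorganic phosphate release at 37 °C, pH 7.4 Tris-HCl. Glutamate was varied from 15 to 80 mM, with ATP and NH4Cl fixed at standard levels. At least four inhibitor levels were tested, each dose at least in triplicate. Ki came from Lineweaver–Burk plots and is given as mean ± SEM.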

Test [3] deals with T1, Glutamine synthetase. The description is as §1. The essentials:
as §2
The source holds these as a separate data set.

As to `C[C@@H](N)P(=O)(O)CC[C@H](N)C(=O)O`, on Glutamine synthetase [1], inhibition was half-maximal at 31 µM (IC50). Further, the inhibitory constant (Ki) on Glutamine synthetase [2] and on Glutamine synthetase [3] was 3.4 µM throughout.

With `CP(=O)(O)CC[C@H](N)C(=O)O`, the IC50 (usually the concentration at which inhibition is half-maximal) on Glutamine synthetase [1] came out at 1.2 µM. For the same compound, the inhibitory constant (Ki) on Glutamine synthetase [2] and on Glutamine synthetase [3] was 0.6 µM throughout.

Take `N[C@@H](CCP(=O)(O)CO)C(=O)O`: the 50% inhibitory concentration (IC50) at Glutamine synthetase [1] was 10.4 µM. Also, the Ki on Glutamine synthetase [2] and at Glutamine synthetase [3] was 2.1 µM in each case.

As for `NCP(=O)(O)CC[C@H](N)C(=O)O`, at Glutamine synthetase [1], half-maximal inhibition (IC50) was put at 1 µM. For the same compound, the Ki on Glutamine synthetase [2] and on Glutamine synthetase [3] was 0.59 µM in each case.

`NCCP(=O)(O)CC[C@H](N)C(=O)O`: the concentration for half-maximal inhibition (IC50) against Glutamine synthetase [1] was 55 µM. Besides, the Ki at Glutamine synthetase [2] and at Glutamine synthetase [3] was 13 µM each time.

As to `N[C@@H](CCP(=O)(O)CCC(=O)O)C(=O)O`, the IC50 against Glutamine synthetase [1] worked out at 970 µM. In addition, the inhibitory constant (Ki) (commonly the dissociation constant of the complex between target and ligand, obtained from inhibition or displacement) at Glutamine synthetase [2] is 150 µM; on Glutamine synthetase [3], 147 µM.

As for `C[C@H](N)P(=O)(O)CC[C@H](N)C(=O)O` (mixture of isomers), the 50% inhibitory concentration (IC50) against Glutamine synthetase [1] came to 33 µM. For the same compound, the Ki on Glutamine synthetase [2] and on Glutamine synthetase [3] was 3.7 µM in each case.

The values are drawn from ChEMBL document CHEMBL1140441, “Design, synthesis, and activity of analogues of phosphinothricin as inhibitors of glutamine synthetase” (J Med Chem, 2005).
